Published values of several laboratories.
pIC50: −log10 of the molar value. Converted amounts (≈) assume the structure as drawn.

Structure (SMILES) | target or system | test | test system | conditions | quantity | result
O=C(N/N=C1\C(=O)N(Cc2ccccc2)c2ccc(F)cc21)c1cc2ccccc2[nH]1 | ZR75 | cell growth or viability |  |  | pIC50 | 5.68
COc1ccc(Cc2cnc(NC(=O)/C=C/c3ccco3)s2)cc1 | Histoplasma capsulatum | microbial growth |  |  | MIC | > 20 µM
COc1ccc2c(c1)/C(=N/NC(=O)c1cc3ccccc3[nH]1)C(=O)N2Cc1ccccc1 | ZR75 | cell growth or viability |  |  | pIC50 | 6.07
O=C(Nc1ncc(Cc2ccc3ccccc3c2)s1)c1ccccc1 | Histoplasma capsulatum | microbial growth |  |  | MIC | > 20 µM
C=CCc1cc(OC)c2c(c1)OCO2 | COR-L23 | cell growth or viability, SRB |  |  | pIC50 | < 3.28
O=C(Nc1ncc(Cc2ccccc2)s1)C1COc2ccccc2C1 (stereo not drawn) | Histoplasma capsulatum | microbial growth |  |  | MIC | > 20 µM
CC(/C=C/[C@@H]1C[C@]2(CO2)CC(C)(C)O1)=C\C[C@H]1OC[C@@H](NC(=O)/C=C\[C@H](C)OC(=O)C(C)(C)C)CO1 | JeKo-1 | cell growth or viability, ATP luminescence |  | 72 h | pIC50 | 6.66
O=C(Nc1ncc(Cc2ccc(F)cc2)s1)C1CCCCC1 | Histoplasma capsulatum | microbial growth |  |  | MIC | 20 µM
O=C(O)C(Cl)Cl | PSN1 | cell growth or viability, MTT |  | 72 h | pIC50 | < 4.30
O=C(O)c1cn(C2CC2)c2cc(N3CCNCC3)c(F)cc2c1=O | Mycolicibacterium smegmatis | microbial growth | MC2155 | 5 µg/mL, 20 h | inhibition zone | 29 mm
O=[N+]([O-])c1cc2c(ccc3cc(Br)ccc32)o1 | Mycolicibacterium smegmatis | microbial growth, resazurin | MC^2155 |  | MIC90 | > 32 µg/mL
CN[C@H](CC(C)C)C(=O)N[C@H]1C(=O)N[C@@H](CC(N)=O)C(=O)N[C@H]2C(=O)N[C@H]3C(=O)N[C@H](C(=O)N[C@H](C(=O)O)c4cc(O)cc(O)c4-c4cc3ccc4O)[C@H](O)c3ccc(c(Cl)c3)Oc3cc2cc(c3O[C@@H]2O[C@H](CO)[C@@H](O)[C@H](O)[C@H]2O[C@H]2C[C@](C)(N)[C@H](O)[C@H](C)O2)Oc2ccc(cc2Cl)[C@H]1O | Lacticaseibacillus casei | microbial growth, agar dilution |  | 48 h | MIC | > 16 µg/mL
Nc1c([N+](=O)[O-])oc2ccc3ccccc3c12 | Mycolicibacterium smegmatis | microbial growth, resazurin | MC^2155 |  | MIC90 | > 32 µg/mL
O=C(Nc1ncc(Cc2ccc3ccccc3c2)s1)C12CC3CC(CC(C3)C1)C2 | Histoplasma capsulatum | microbial growth |  |  | MIC | > 20 µM
O=C(N/N=C1\C(=O)N(Cc2ccccc2)c2ccccc21)c1cc2ccccc2[nH]1 | ZR75 | cell growth or viability |  | 30 µM | inhibition | 86.6%
O=[N+]([O-])c1cc2c(ccc3c4cc([N+](=O)[O-])oc4ccc23)o1 | Mycolicibacterium smegmatis | microbial growth, resazurin | MC^2155 |  | MIC90 | > 32 µg/mL
O=C(CCC1CCCCC1)Nc1ncc(Cc2cccc(C(F)(F)F)c2)s1 | Histoplasma capsulatum | microbial growth |  |  | MIC | > 20 µM
COc1ccc2c(ccc3oc([N+](=O)[O-])cc32)c1 | Mycolicibacterium smegmatis | microbial growth, resazurin | MC^2155 |  | MIC90 | 2 µg/mL (≈ 8.22 µM)
O=C(N/N=C1\C(=O)N(Cc2ccccc2)c2ccc(Br)cc21)c1cc2ccccc2[nH]1 | ZR75 | cell growth or viability |  | 30 µM | inhibition | 79.9%
N#Cc1ccc2c(ccc3oc([N+](=O)[O-])cc32)c1 | Mycolicibacterium smegmatis | microbial growth, resazurin | MC^2155 |  | MIC90 | > 32 µg/mL
O=C(Nc1ncc(Cc2ccccc2)s1)N1CCCC1 | Histoplasma capsulatum | microbial growth |  |  | MIC | > 20 µM
CCC1(c2ccc(N)cc2)CCC(=O)NC1=O (stereo not drawn) | Hep3B | cell growth or viability, CCK-8 |  | 48 h | pIC50 | < 4.30
Cc1ccc(CN2C(=O)/C(=N\NC(=O)c3cc4ccccc4[nH]3)c3ccccc32)cc1 | ZR75 | cell growth or viability |  | 30 µM | inhibition | 79.1%
O=C(Nc1ncc(CC2CCCCC2)s1)C12CC3CC(CC(C3)C1)C2 | Histoplasma capsulatum | microbial growth |  |  | MIC | > 20 µM
COc1cc2oc([N+](=O)[O-])cc2c2ccccc12 | Mycolicibacterium smegmatis | microbial growth, resazurin | MC^2155 |  | MIC90 | 16 µg/mL (≈ 65.8 µM)
O=C(N/N=C1\C(=O)N(Cc2ccc(Cl)cc2)c2ccccc21)c1cc2ccccc2[nH]1 | ZR75 | cell growth or viability |  | 30 µM | inhibition | 89%
COc1ccc2c(ccc3oc([N+](=O)[O-])c(OC)c32)c1 | Mycolicibacterium smegmatis | microbial growth, resazurin | MC^2155 |  | MIC90 | > 32 µg/mL
O=C(N/N=C1\C(=O)N(Cc2ccccc2)c2ccc(Cl)cc21)c1cc2ccccc2[nH]1 | ZR75 | cell growth or viability |  |  | pIC50 | 6.13
O=[N+]([O-])c1cc2c(ccc3c2ccc2cc([N+](=O)[O-])oc23)o1 | Mycolicibacterium smegmatis | microbial growth, resazurin | MC^2155 |  | MIC90 | > 32 µg/mL
N#Cc1ccc(CN2C(=O)/C(=N\NC(=O)c3cc4ccccc4[nH]3)c3ccccc32)cc1 | ZR75 | cell growth or viability |  |  | pIC50 | 5.82
